Measured values published in ChEMBL document CHEMBL1126550, “Nanomolar-affinity, non-peptide oxytocin receptor antagonists” (J Med Chem, 1993).

Key:
[1] = molecular target: T1, Oxytocin receptor (Homo sapiens, UniProt P30559); assay: Tested against human uterine OT receptor
T1 sequence (P30559 whole entry): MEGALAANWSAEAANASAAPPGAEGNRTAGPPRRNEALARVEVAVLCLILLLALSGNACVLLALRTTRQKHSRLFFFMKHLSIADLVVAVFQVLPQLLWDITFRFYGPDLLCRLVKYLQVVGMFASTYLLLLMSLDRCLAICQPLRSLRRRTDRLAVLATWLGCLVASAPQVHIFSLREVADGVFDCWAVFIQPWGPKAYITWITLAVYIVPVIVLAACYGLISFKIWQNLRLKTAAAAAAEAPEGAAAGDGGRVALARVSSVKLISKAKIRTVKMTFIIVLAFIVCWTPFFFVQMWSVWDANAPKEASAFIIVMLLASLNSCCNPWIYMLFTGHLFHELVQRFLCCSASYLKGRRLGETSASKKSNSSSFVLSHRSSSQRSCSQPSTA

[2] = molecular target: T2, Oxytocin receptor (Rattus norvegicus, UniProt P70536); assay: Inhibition of radioligand [3H]oxytocin binding at the oxytocin (OT) receptor in rat uterine tissue
T2 sequence (P70536 whole entry): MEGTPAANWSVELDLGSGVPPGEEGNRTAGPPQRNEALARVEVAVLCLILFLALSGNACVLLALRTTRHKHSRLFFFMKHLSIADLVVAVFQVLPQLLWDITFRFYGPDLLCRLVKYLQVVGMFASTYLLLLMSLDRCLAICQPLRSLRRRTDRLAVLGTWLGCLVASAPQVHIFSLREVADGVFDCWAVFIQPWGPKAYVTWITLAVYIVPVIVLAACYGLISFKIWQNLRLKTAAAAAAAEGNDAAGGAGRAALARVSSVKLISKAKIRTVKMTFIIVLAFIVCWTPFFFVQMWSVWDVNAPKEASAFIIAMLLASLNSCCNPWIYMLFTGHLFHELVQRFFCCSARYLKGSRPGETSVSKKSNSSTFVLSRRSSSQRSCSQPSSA
In short: (§1)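 Uteri taken from rats given diethylstilbestrol dipropionate (0.3 mg/kg ip, 18–24 h before), crude membranes. 1 nM [3H]OT (30–60 Ci/mmol), equilibrium 60 min at 22 °C in 50 mM Tris-HCl, 5 mM MgCl2, 0.1% BSA, pH 7.4. Nonspecific binding with 1 mM unlabeled OT. Filtered on glass fiber. Initial single-concentration screen, then IC50 from seven concentrations by linear regression.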

[3] = molecular target: T2, Oxytocin receptor; assay: Tested against rat uterine OT receptor; in short: as §1
[4] = tested on: Rattus norvegicus; assay: Tested for inhibition of OT-stimulated uterine activity in the rat after an intravenous dose; type: functional
[5] = organism: Rattus norvegicus; assay: Tested for antagonistic activity in isolated rat uterus; type: functional; conditions: read-out: pA2 (converted)
[6] = molecular target: Vasopressin V1 receptor (Rattus norvegicus, UniProt P48974+P30560); assay: Inhibition of radioligand [3H]AVP binding to the vasopressin V1 receptor in rat liver tissue
In short: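 Crude membranes from male rat liver (V1 sites) competed with 1 nM [3H]AVP (80–90 Ci/mmol). Equilibrium 30 min, 30 °C, buffer 100 mM Tris-HCl, 5 mM MgCl2, 0.1% BSA, 50 μM PMSF, 50 μg/mL bacitracin, pH 8.0. 10 μM unlabeled AVP for nonspecific binding. Filtration through glass-fiber filters. IC50 from linear regression over seven concentrations.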

[7] = molecular target: Vasopressin V2 receptor (Rattus norvegicus, UniProt Q00788); assay: Inhibition of radioligand [3H]-AVP binding to the vasopressin V2 receptor in rat kidney tissue
In short: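 [3H]AVP (80–90 Ci/mmol) at 2 nM competed on crude membranes from male rat kidney medulla (V2 sites). Equilibrium 30 min at 30 °C in 100 mM Tris-HCl, 5 mM MgCl2, 0.1% BSA, 50 μM PMSF, 50 μg/mL bacitracin, pH 8.0. Nonspecific binding with 10 μM unlabeled AVP. Glass-fiber filtration. IC50 by linear regression of % inhibition vs log concentration, seven concentrations.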

Chain of Vasopressin V2 receptor (Q00788 whole entry): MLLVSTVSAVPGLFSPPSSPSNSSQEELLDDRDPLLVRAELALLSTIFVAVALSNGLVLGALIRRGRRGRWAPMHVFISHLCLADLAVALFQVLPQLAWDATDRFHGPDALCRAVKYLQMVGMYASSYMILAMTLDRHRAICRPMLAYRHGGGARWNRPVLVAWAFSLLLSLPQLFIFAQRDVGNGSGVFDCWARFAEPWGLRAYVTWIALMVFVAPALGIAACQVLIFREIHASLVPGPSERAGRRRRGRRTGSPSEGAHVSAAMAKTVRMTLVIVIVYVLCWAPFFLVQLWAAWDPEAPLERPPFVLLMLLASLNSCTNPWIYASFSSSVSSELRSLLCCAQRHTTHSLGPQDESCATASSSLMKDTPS

Q: With `CC1(C)[C@@H]2CC[C@@]1(CS(=O)(=O)N1CCC3(CCc4ccccc43)CC1)[C@@H](NC(=O)Cc1c[nH]cn1)C2` as the compound, how does the Ki [1] read?
A: Its Ki is 61 nM.

Q: And the IC50 [2]?
A: The IC50 was 52 nM.

Q: What about the Ki [3] of the same compound?
A: Its Ki is 26 nM.

Q: What about the AD50 [4] of the same compound?
A: The AD50 was 1.5 mg/kg.

Q: What about the Kb [5] of the same compound?
A: Its Kb is 11.7 nM.

Q: What about the IC50 [6] of the same compound?
A: Its IC50 is 5600 nM.

Q: What about the IC50 [7] of the same compound?
A: The IC50 was 17000 nM.
